The text below walks through data of PubChem BioAssay.

Active and inactive are the calls of the source.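 The calls were made as follows, unless noted: active = fluorescence slope after compound addition differing from the mean of all tested samples at 99.7% confidence, mostly higher but some lower; inactive = the rest.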

Test [1] is described as follows: inhibitors of TNFa-induced NFkB p65 translocation, primary screen, imaging, HUVEC, MLSMR starter and 10KST1 sets (AID 438;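 active = inhibition above 20% together with a positive visual image hit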;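 also: compound added about 3h40 before a 20 min TNFalpha stimulation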;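 as to inhibition: signal is the nuclear over cytoplasmic p65 intensity ratio per well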). Particulars: HUVEC TNFa-induced p65 nuclear translocation; cell count: measured here: nuclei count (cytotoxicity indicator), at 2.08 µM; inhibition: at 2 µM, stronger effect = higher value, 0% TNFa-plus-vehicle, 100% no-TNFa wells.
Test [2] is described as follows: inhibitors of mutant huntingtin aggregation, primary screen, imaging, exon1htt(103Q)mCFP cells, high-content imaging (AID 483;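 active = visual image review flags a hit and inhibition of aggregation exceeds 20%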;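 also: compound exposure lasted 3 days before fixation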;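 as to nuclei count: percent of the per-plate median nuclei count of sample wells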). Particulars: exon1htt(103Q)mCFP cell line, aggregate imaging, at 2 µM; inhibition of aggregation: stronger effect = higher value; nuclei count: measured here: cell count, toxicity.
A short description of test [3]: inhibitors of E-selectin induction by TNFa, primary screen, imaging, HUVEC, immunofluorescence, MLSMR starter and 10KST1 sets (AID 487;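 active = visually confirmed hit in the image check and inhibition above 20%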;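 as to inhibition: signal is fraction of cell area covered by stained E-selectin grains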;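 as to nuclei count: 100% = median nuclei count of all wells on the same plate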). The settings on record: HUVEC TNFalpha-induced E-selectin immunofluorescence imaging, at 2 µM; inhibition: stronger effect = higher value; nuclei count: measured here: cell number, toxicity.
Test [4] has as its target Voltage-gated potassium channel subunit beta-2 (Rattus norvegicus) (UniProt P62483). The test can be described thus: KvBeta enzyme negative modulators, primary screen, biochemical, NADPH fluorescence (AID 622;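 active = fluorescence slope higher than the sample average by over 3 SD, cut at about -0.22 in these data, passing the limit was not always enough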;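 also: slope of raw intensity against log time taken from 70 to 1610 s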). The settings on record: recombinant KvBeta, 4-cyanobenzaldehyde reduction, at 10 µM, stronger effect = higher value.
Test [5] has the same target. The experiment in a line: KvBeta positive modulators, primary screen, biochemical, NADPH fluorescence (AID 623;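 active = NADPH fluorescence slope more negative than the mean of all samples by about 3 SD, 99.7% confidence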;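 also: fluorescence intensity change per second fitted from 20 to 320 s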). The settings on record: Recombinant KvBeta, NADPH fluorescence decrease slope, 10 min; at 10 µM; stronger effect = lower value.
In test [6] the target is Muscarinic acetylcholine receptor M4 (Homo sapiens) (UniProt P08173). The test can be described thus: compounds altering M4/GIRK thallium flux, either direction, primary screen, M4 allosteric agonist project, cell-based, HEK293 M4/GIRK, BTC-AM (AID 625).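 Also: thallium influx through GIRK channels coupled to M4 in HEK293 cells with BTC-AM dye.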 The settings on record: at 10 µM, actives lie on both sides. A digest of the protocol: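 Material: M4/GIRK1/GIRK2 stable HEK293 cell line. Medium: pH 7.3 thallium assay buffer. Dosing: single compound concentration, 10 µM final. Schedule: 1 h dye loading, 2 min kinetic read. Measured by: kinetic fluorescence with BTC-AM dye. Read-out: post-addition slope, 15–24 s, of baseline-normalized fluorescence. Benchmarks: carbachol and DMSO controls.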
Chain of Muscarinic acetylcholine receptor M4 (Homo sapiens) (P08173 whole entry, looked up): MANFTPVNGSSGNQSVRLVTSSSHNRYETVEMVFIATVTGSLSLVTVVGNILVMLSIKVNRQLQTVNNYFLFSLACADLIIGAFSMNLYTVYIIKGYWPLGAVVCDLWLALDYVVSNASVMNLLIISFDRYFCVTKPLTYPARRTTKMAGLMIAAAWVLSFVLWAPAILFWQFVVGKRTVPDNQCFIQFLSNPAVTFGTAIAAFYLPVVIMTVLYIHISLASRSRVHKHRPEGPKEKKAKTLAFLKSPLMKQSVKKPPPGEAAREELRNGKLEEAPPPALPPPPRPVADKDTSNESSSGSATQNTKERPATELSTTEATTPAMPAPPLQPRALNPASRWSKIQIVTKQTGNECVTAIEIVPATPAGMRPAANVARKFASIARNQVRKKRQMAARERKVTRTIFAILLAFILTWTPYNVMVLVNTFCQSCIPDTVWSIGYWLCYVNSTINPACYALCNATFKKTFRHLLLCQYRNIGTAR

A short description of test [7]: inhibitors of Sendai virus-induced IRF3 signaling, primary screen, TLR/RLR signaling modifier project, cell-based, Sendai virus stimulus, luciferase, 10K MLSCN set (AID 602276;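 active = inhibition at or above 50% at 10 µM; inactive = inhibition below 50%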;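 also: firefly luciferase from ISG56 promoter only with Renilla not read in this screen; 0% = Sendai virus plus DMSO and 100% = medium plus DMSO without virus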). Particulars: HEK293 RL24 IRF3 luciferase reporter, at 10 µM, stronger effect = higher value. Background: A reporter such as luciferase makes a cellular process visible.
The nature of test [8]: inhibitors of poly I:C-induced TLR3 signaling, primary screen, cell-based, poly I:C stimulus, luciferase, 10K MLSCN set (AID 602277;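 active = inhibition of the reporter signal at or above 50%; inactive = inhibition below 50%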). The settings on record: HEK293-TLR3 RL24 IRF3 luciferase reporter, at 10 µM, stronger effect = higher value.

Chain of Voltage-gated potassium channel subunit beta-2 (Rattus norvegicus) (P62483 whole entry, looked up): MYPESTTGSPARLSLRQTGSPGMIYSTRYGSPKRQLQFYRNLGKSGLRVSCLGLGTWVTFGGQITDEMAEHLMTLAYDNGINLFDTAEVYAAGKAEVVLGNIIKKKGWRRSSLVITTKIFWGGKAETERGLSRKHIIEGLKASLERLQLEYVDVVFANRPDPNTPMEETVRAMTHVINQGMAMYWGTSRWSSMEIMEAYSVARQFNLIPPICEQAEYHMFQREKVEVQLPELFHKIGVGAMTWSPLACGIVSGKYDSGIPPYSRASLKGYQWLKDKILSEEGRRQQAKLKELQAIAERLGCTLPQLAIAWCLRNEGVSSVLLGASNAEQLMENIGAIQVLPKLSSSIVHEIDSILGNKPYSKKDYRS

As to `Nc1nc(N)nc(-c2ccccc2)n1`, the cell count in test [1] came to 402. For the same molecule, the inhibition (usually the change of the read-out against control, counted positive when it falls) was 6% (inactive) in test [1], 22.3% (inactive) in test [3], 13.8% (inactive) in test [7] and 13.5% (inactive) in test [8]. For the same molecule, the inhibition of aggregation in test [2] was 12% (inactive). Further, the nuclei count in test [2] came out at 91.3%; in test [3] it was 102%. Also, the values for the fluorescence slope in test [4] and in test [6] were -0.599 (inactive) and 0.00335 (inactive), respectively. Moreover, the NADPH fluorescence slope in test [5] is -3.3e-05 (inactive).

For the molecule `Cc1ccc(NC(=O)CC2Nc3ccccc3NC2=O)cc1Cl` (stereo not drawn), the cell count in test [1] came to 357. Besides, the inhibition in test [1] is 1.4% (inactive); in test [3] it was -45.4% (inactive); in test [7], -4.9% (inactive); in test [8], -16.9% (inactive). The inhibition of aggregation in test [2] was 14.7% (inactive). In addition, the nuclei count was determined as 84.3% in test [2] and 99.7% in test [3]. The fluorescence slope was -0.545 (inactive) in test [4] and 0.00597 (inactive) in test [6]. The NADPH fluorescence slope in test [5] was -1.9e-05 (inactive).

As to `CC1(C)NC(=O)N(CNc2cc(Cl)ccc2Cl)C1=O`, the cell count in test [1] amounted to 649. In addition, the inhibition in test [1] was -17.4% (inactive); in test [3] it was 0.8% (inactive); in test [7], 10.6% (inactive); in test [8] it was 21.9% (inactive). Also, in test [2], the inhibition of aggregation is -1.9% (inactive). Moreover, the nuclei count was found to be 105% in test [2] and 96.7% in test [3]. Moreover, the fluorescence slope in test [4] was -0.435 (inactive); in test [6] it was 0.00524 (inactive). Moreover, in test [5], the NADPH fluorescence slope is -0.000384 (inactive).

Turning to `Cc1ccc(-n2nc(-c3cccs3)cc2C(=O)NCC2CCCO2)c(C)c1` (stereo not drawn), the cell count in test [1] amounted to 490. In addition, the inhibition in test [1] was -1.7% (inactive); in test [3] it was -9.6% (inactive); in test [7], 7.58% (inactive); in test [8], 20.7% (inactive). Also, the inhibition of aggregation in test [2] was -12.1% (inactive). Further, the nuclei count worked out at 15.1% in test [2] and 110% in test [3]. Moreover, the values for the fluorescence slope in test [4] and in test [6] were -0.405 (inactive) and 0.00713 (inactive), respectively. Also, the NADPH fluorescence slope in test [5] was -8.6e-05 (inactive).

Consider `COc1cccc(S(=O)(=O)Nc2cccnc2)c1`, for which, in test [1], the cell count was 625. The inhibition was -15.2% (inactive) in test [1], -20.1% (inactive) in test [3], 5.36% (inactive) in test [7] and -3.49% (inactive) in test [8]. Further, the inhibition of aggregation in test [2] is -31.5% (inactive). For the same molecule, the nuclei count stood at 119% in test [2] and 96.4% in test [3]. The fluorescence slope is -0.552 (inactive) in test [4] and 0.00542 (inactive) in test [6]. In test [5], the NADPH fluorescence slope was 3.5e-05 (inactive).

As for `O=C(O)C1CCCN1C(=O)Nc1ccc(F)cc1` (stereo not drawn), the cell count in test [1] is 543. The inhibition in test [1] is -32.6% (inactive); in test [3], -32.7% (inactive); in test [7], 8.17% (inactive); in test [8], 10.2% (inactive). The inhibition of aggregation in test [2] is 13.6% (inactive). Further, the figures for the nuclei count in test [2] and in test [3] were 91.3% and 98.5%, respectively. The results for the fluorescence slope in test [4] and in test [6] were -0.301 (inactive) and 0.00613 (inactive), respectively. Besides, the NADPH fluorescence slope in test [5] was -4.9e-05 (inactive).

As to `O=C(CCC(=O)OCCCC(F)(F)C(F)(F)F)NC1CCCCC1`, the cell count in test [1] is 424. Moreover, the inhibition in test [1] was 4% (inactive); in test [3], -37.5% (inactive); in test [7] it was 13.9% (inactive); in test [8], 16.1% (inactive). In addition, the inhibition of aggregation in test [2] is 5.5% (inactive). Further, the nuclei count in test [2] came out at 108%; in test [3] it was 122%. The fluorescence slope in test [4] was -0.53 (inactive); in test [6], 0.00556 (inactive). In test [5], the NADPH fluorescence slope was -4e-05 (inactive).

On to `CC(=O)c1cc2c(=O)c3cc(C)ccc3oc2nc1C`, for which the cell count in test [1] came to 410. The inhibition in test [1] was 5.3% (inactive); in test [3], -96.2% (inactive); in test [7], -28.2% (inactive); in test [8], -91.3% (inactive). Besides, the inhibition of aggregation in test [2] is 7.1% (inactive). The nuclei count was 93.5% in test [2] and 187% in test [3]. The results for the fluorescence slope in test [4] and in test [6] were -0.346 (inactive) and 0.00597 (inactive), respectively. Besides, the NADPH fluorescence slope in test [5] was 5.2e-06 (inactive).

Turning to `CC1(C)CC(=O)C2=C(C1)Nc1nc(SCCN3CCOCC3)[nH]c(=O)c1C2c1cccs1` (stereo not drawn), the cell count in test [1] was determined as 549. Also, the inhibition is -8.4% (inactive) in test [1], -42.7% (inactive) in test [3], -3.95% (inactive) in test [7] and -12.2% (inactive) in test [8]. Further, the inhibition of aggregation in test [2] was -11.8% (inactive). Besides, the nuclei count in test [2] was found to be 50.7%; in test [3] it was 104%. The fluorescence slope in test [4] was -0.57 (inactive); in test [6], 0.00647 (inactive). The NADPH fluorescence slope in test [5] is -3e-05 (inactive).

On to `Cn1c(=O)c2c(nc(SCCCO)n2Cc2ccccc2Cl)n(C)c1=O`, for which the cell count in test [1] was found to be 531. The inhibition was 7.2% (inactive) in test [1], 41% (inactive) in test [3], 7.16% (inactive) in test [7] and 22.9% (inactive) in test [8]. Besides, in test [2], the inhibition of aggregation was -0.4% (inactive). The nuclei count in test [2] amounted to 96%; in test [3], 92.6%. In addition, the fluorescence slope in test [4] was -0.424 (inactive); in test [6], 0.00759 (inactive). Besides, the NADPH fluorescence slope in test [5] is 3e-05 (inactive).

Turning to `CCOC(=O)Nc1ccc2c(c1)N(C(=O)CN(CC)CC)c1ccccc1C=C2`, the cell count in test [1] turned out to be 389. Moreover, the inhibition in test [1] is 3.3% (inactive); in test [3], -96.2% (inactive); in test [7], 18.3% (inactive); in test [8] it was 26.3% (inactive). In test [2], the inhibition of aggregation is -9.7% (inactive). The nuclei count turned out to be 108% in test [2] and 119% in test [3]. For the same molecule, the fluorescence slope in test [4] is -0.577 (inactive); in test [6], 0.00312 (inactive). Moreover, the NADPH fluorescence slope in test [5] is -0.000132 (inactive).

For `CCC1c2ccc(C)n2CCN1C(=O)Nc1ccccc1OC` (stereo not drawn), the cell count in test [1] was 551. Besides, the inhibition is -15.9% (inactive) in test [1], -63.1% (inactive) in test [3], 3.56% (inactive) in test [7] and 3.42% (inactive) in test [8]. In addition, in test [2], the inhibition of aggregation is 0.1% (inactive). The nuclei count in test [2] is 112%; in test [3], 116%. Besides, the fluorescence slope in test [4] was -0.402 (inactive); in test [6], 0.00541 (inactive). The NADPH fluorescence slope in test [5] is -6.4e-05 (inactive).

Turning to `CCOCCCNS(=O)(=O)c1ccc2c(c1)oc(=O)n2CC(=O)OCC`, in test [1], the cell count came out at 454. Further, the inhibition in test [1] was -6.6% (inactive); in test [3], -7.8% (inactive); in test [7], 12.8% (inactive); in test [8] it was 23.6% (inactive). For the same molecule, in test [2], the inhibition of aggregation is 24.3% (inactive). Further, the nuclei count in test [2] worked out at 119%; in test [3], 82.5%. Also, the fluorescence slope is -0.444 (inactive) in test [4] and 0.00606 (inactive) in test [6]. Besides, the NADPH fluorescence slope in test [5] is 3.2e-05 (inactive).
